Holding throughout (type): functional, Mus musculus
Experiment [1] deals with Friend leukemia cell line. Description: The degree of erythroid maturation was measured by assessing the proportion of benzidine-positive friend leukemia cells at a concentration of 4 mM. Put shortly: (§1)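 Friend erythroleukemia clone 745A cells seeded at 10^5 cells/mL in DMEM with 15% fetal calf serum at 37 °C, 10% CO2. Agent given at seeding, continuous exposure, twofold-graded concentrations; Me2SO positive control in each experiment. On day 6, hemoglobin-containing cells scored cytologically by staining with acid benzidine peroxide. Optimum concentration averaged from at least two experiments.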

Experiment [2] has as its system Friend leukemia cell line. In words: Cell growth of friend erythroleukemia cells measured as percentage of control on day 6 at a concentration of 4 mM. The following applies: at 4 mM.
For experiment [3], the system named is Friend leukemia cell line. Description: Percent of untreated control cell growth evaluated in friend leukemia cells on day 3 at a concentration of 4 mM. The following applies: at 4 mM.
Experiment [4] concerns Friend leukemia cell line. Description: The degree of erythroid maturation was measured by assessing the proportion of benzidine-positive cells at a concentration of 4 mM. The conditions noted are these: at 4 mM.
Experiment [5] deals with Friend leukemia cell line. In words: Cell growth of friend erythroleukemia cells measured as percentage of control on day 6 at a concentration of 2 mM. Put shortly:
(§2)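 Friend murine erythroleukemia clone 745A grown in suspension at 37 °C, 10% CO2, in DMEM with 15% fetal calf serum, streptomycin and penicillin. Agent added at seeding of exponentially growing cells (10^5 cells/mL), continuous exposure over twofold-graded concentrations. Cell numbers counted electronically on days 3 and 6, expressed relative to untreated control. At least two separate experiments.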

Experiment [6] deals with Friend leukemia cell line. Description: The degree of erythroid maturation was measured by assessing the proportion of benzidine-positive cells at a concentration of 2 mM. Put shortly:
as §1

The subject of experiment [7] is Friend leukemia cell line. Description: Percent of untreated control cell growth evaluated in friend leukemia cells on day 3 at a concentration of 2 mM. Put shortly:
as §2

The test system of experiment [8] is Friend leukemia cell line. Description: Cell growth of friend erythroleukemia cells measured as percentage of control on day 6 at a concentration of 0.1-10 mM. The procedure, abridged:
as §2

Experiment [9] deals with Friend leukemia cell line. In words: Percent of untreated control cell growth evaluated in friend leukemia cells on day 3 at a concentration of 0.1-10 mM. The procedure, abridged:
as §2

Experiment [10] concerns Friend leukemia cell line. Description: The degree of erythroid maturation was measured by assessing the proportion of benzidine-positive friend leukemia cells at a concentration of 0.1-10 mM. Put shortly:
as §1

Experiment [11] relates to Friend leukemia cell line. Description: The degree of erythroid maturation was measured by assessing the proportion of benzidine-positive friend leukemia cells at a concentration of 2 mM. The procedure, abridged:
as §1

The test system of experiment [12] is Friend leukemia cell line. In words: Percent of untreated control cell growth evaluated in friend leukemia cells on day 3 at a concentration of 16 mM. Put shortly:
as §2

Experiment [13] concerns Friend leukemia cell line. Description: Cell growth of friend erythroleukemia cells measured as percentage of control on day 6 at a concentration of 16 mM. Put shortly: as §2
Experiment [14] deals with Friend leukemia cell line. In words: The degree of erythroid maturation was measured by assessing the proportion of benzidine-positive friend leukemia cells at a concentration of 16 mM. The procedure, abridged: as §1
Experiment [15] relates to Friend leukemia cell line. Description: Percent of untreated control cell growth evaluated in friend leukemia cells on day 3 at a concentration of 1 mM. The procedure, abridged: as §2
In experiment [16] the test system is Friend leukemia cell line. In words: The degree of erythroid maturation was measured by assessing the proportion of benzidine-positive friend leukemia cells at a concentration of 1 mM. Put shortly:
as §1

The subject of experiment [17] is Friend leukemia cell line. Description: Cell growth of friend erythroleukemia cells measured as percentage of control on day 6 at a concentration of 1 mM. Put shortly: as §2
Experiment [18] deals with Friend leukemia cell line. Description: Effect on the replication and erythroid differentiation of friend leukemia cells on day 3 at a concentration of 210 mM.
Experiment [19] concerns Friend leukemia cell line. In words: The degree of erythroid maturation was measured by assessing the proportion of benzidine-positive cells at a concentration of 210 mM. The procedure, abridged: as §1
Experiment [20] deals with Friend leukemia cell line. In words: Cell growth of friend erythroleukemia cells measured as percentage of control on day 6 at a concentration of 105 mM. The procedure, abridged: as §2
Experiment [21] relates to Friend leukemia cell line. In words: Effect on the replication and erythroid differentiation of friend leukemia cells on day 6 at a concentration of 210 mM.
Experiment [22] relates to Friend leukemia cell line. In words: Percent of untreated control cell growth evaluated in friend leukemia cells on day 3 at a concentration of 105 mM. The procedure, abridged: as §2

Some results are limits rather than exact numbers.

For `CCN1CCCN(CC)C1=O`, the Benzidine positive cells in [1] worked out at 70%. Besides, the Cell growth in experiment [2] was determined as 127%; in experiment [3] it was 160%.
With `CN1CCCN(C)C1=S`, the figures for the Cell growth in experiment [2] and in [3] were 135% and 75%, respectively. Further, the Benzidine positive cells in experiment [4] is on record as 83%.
For `SC1=NCCCCN1`, the figures for the Cell growth in [5] and in [7] were 82% and 54%, respectively. For the same compound, the Benzidine positive cells in experiment [6] is recorded as 42%.
With `SC1=NCCCN1`, the values for the Cell growth in experiment [5] and in [7] were 44% and 144%, respectively. The compound further gave a Benzidine positive cells in experiment [6] of 14%.
On to `CCCCN1CCCN(CCCC)C1=O`, for which the values for the Cell growth in experiment [8] and in experiment [9] were less than 1% and less than 5%, respectively. Besides, in experiment [10], the Benzidine positive cells is less than 1%.
Turning to `O=C(N1CCCCC1)N1CCCCC1`, the Benzidine positive cells in experiment [1] is 10%. The Cell growth was found to be 33% in [2] and 28% in experiment [3].
For `CCN1CCCCN(CC)C1=O` the same measures were 31%, 131% and 40%.
The compound `CCN(CC)C(=O)N(CC)CC` yielded a Benzidine positive cells in experiment [11] of 68%. Moreover, the values for the Cell growth in [5] and in experiment [7] were 77% and 69%, respectively.
Take `O=C1NCCN1`: the Cell growth in experiment [2] was found to be 108%; in [3], 88%. In addition, the Benzidine positive cells in [4] turned out to be 4%.
With `CCN1CCN(CC)C1=O`, the values for the Cell growth in experiment [12] and in experiment [13] were 36% and 140%, respectively. This compound had a Benzidine positive cells in [14] of 81%.
`CCN1CCN(CC)C1=S` returned a Benzidine positive cells in [11] of 84%. Besides, the values for the Cell growth in experiment [5] and in experiment [7] were 120% and 60%, respectively.
Regarding `CN(C)C(=S)N(C)C`, the Cell growth in [5] amounted to 98%; in [7] it was 123%. The same compound yielded a Benzidine positive cells in experiment [6] of 79%.
The corresponding values for `CN1CCCN(C)C1=O` are 87%, 90% and 92%.
For `CN1CCCNC1=O` the same measures were 136%, 46% and 50%.
On to `CN1CCN(C)C1=O`, for which the Cell growth was 73% in experiment [2] and 70% in [3]. In addition, the Benzidine positive cells in experiment [4] is on record as 92%.
As to `CCN(CC)C(=S)N(CC)CC`, the figures for the Cell growth in experiment [8] and in experiment [9] were less than 1% and less than 4%, respectively. The same compound gave a Benzidine positive cells in experiment [10] of less than 1%.
Consider `O=C1NCCCCN1`, for which the values for the Cell growth in [5] and in experiment [7] were 104% and 93%, respectively. The same compound displayed a Benzidine positive cells in experiment [6] of 66%.
As for `O=C1NCCCN1`, the Cell growth in experiment [2] stood at 121%; in [3], 124%. In experiment [4], this compound displayed a Benzidine positive cells of 15%.
In turn, `CN1CCCCN(C)C1=O` had a Benzidine positive cells in experiment [1] of 92%. The Cell growth was 61% in [2] and 25% in experiment [3].
For `CN1CCN(C)C1=S`, the values for the Cell growth in [5] and in [7] were 95% and 102%, respectively. The Benzidine positive cells in experiment [6] is listed as 66%.
With `CN1CCCCN(C)C1=S`, the Benzidine positive cells in [1] worked out at 79%. Moreover, the Cell growth came to 73% in [2] and 64% in experiment [3].
Consider `CCN1CCCN(CC)C1=S`, for which the Cell growth in [15] is recorded as 45%; in experiment [17], 97%. Further, the Benzidine positive cells in experiment [16] amounted to 61%.
Regarding `CN1CCCN=C1S`, the figures for the Cell growth in experiment [5] and in experiment [7] were 166% and 107%, respectively. Further, the Benzidine positive cells in experiment [6] was 22%.
With `C[S+](C)[O-]` [DIMETHYL SULFOXIDE], the Cell growth in experiment [18] was determined as 72%; in [20], 120%; in [21], 110%; in [22] it was 70%. Further, the Benzidine positive cells turned out to be 94% in [19] and 75% in experiment [4].
For `S=C1NCCN1` [ETHYLENE THIOUREA], the Cell growth in [2] amounted to 62%; in experiment [3], 128%. In [4], the Benzidine positive cells was 21%.

Source of the values: ChEMBL document CHEMBL1121698, “Cyclic urea and thiourea derivatives as inducers of murine erythroleukemia differentiation” (1981).
